Assay results reported in article PMC6363535 (Journal of pharmaceutical and biomedical analysis, 2018).
≈ marks a conversion by molar mass, not a printed value.

What was measured:
[1] = test system: mAb 2G11G4; experiment: indirect competitive ELISA; type: binding, mouse; settings: for Cross reactivity: (IC50 of dihydroartemisinin/IC50 of the other compound) × 100; for IC50: icELISA, mAb 2G11G4, coating antigen 9-O-succinyldihydroartemisinin-OVA
[2] = general statement, no reference given; cited from earlier work
[3] = test system: mAb 2G11G4; experiment: colloidal gold-based lateral flow immunoassay; type: binding, mouse; settings: for dipstick cross-reaction: drug concentration less than 100 ng/mL; for dipstick test line: standards at 100 ng/mL; for dipstick inhibition: standards at 500 ng/mL
How it was run: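 Anti-DHA mAb adsorbed onto 30 nm colloidal gold at pH 7.8, blocked with BSA, pelleted and resuspended in 0.01 M PBS pH 7.0. Gold-mAb was used at 30 μg/mL. Capture lines on nitrocellulose were 9-O-succinyl-DHA-BSA (1 mg/mL, test) and goat anti-mouse IgG (0.4 mg/mL, control), 5 mm apart. Aqueous DHA standards were 0–100 ng/mL. Indicator range is the lowest concentration at which the test line disappears visually.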

[4] = test system: mAb 3D82G7; settings: cited from earlier work
[5] = test system: artemisinin antibody developed earlier; settings: cited from earlier work
[6] = buffer solution (pH=7.4); cited from earlier work
[7] = time course of DHA degradation in malaria culture, measured by icELISA; type: in vitro ADME, Plasmodium falciparum

Row | Structure (SMILES) | Cross reactivity [1] [%] | IC50 [1] [µg/mL] | dipstick cross-reaction [3] | dipstick test line [3] | dipstick inhibition [3] | further results
1 | CCN(CC)Cc1cc(Nc2ccnc3cc(Cl)ccc23)ccc1O [Amodiaquine] | <0.02 | >20 | – | – | – | –
2 | CO[C@H]1O[C@@H]2O[C@@]3(C)CC[C@H]4[C@H](C)CC[C@@H]([C@H]1C)[C@@]24OO3 [Artemether] | <0.02 | >20 | did not cross-react | showed obvious color | no inhibition | water solubility [2]: poor water solubility
3 | C[C@@H]1CC[C@H]2[C@@H](C)C(=O)O[C@@H]3O[C@@]4(C)CC[C@@H]1[C@]32OO4 [Artemisinin] | 52.3 | 0.00222 (≈ 0.00786 µM) | did not cross-react | showed obvious color | different degrees of inhibition | water solubility [2]: poor water solubility
4 | C[C@H]1[C@H](OC(=O)CCC(=O)O)O[C@@H]2O[C@@]3(C)CC[C@H]4[C@H](C)CC[C@@H]1[C@@]24OO3 [Artesunate] | 1.6 | 0.0704 (≈ 0.183 µM) | did not cross-react | showed obvious color | different degrees of inhibition | Cross reactivity ([1]; listed as artesunate): low or no cross reactivity; cross-reactivity [4]: 460%; cross-reactivity [5]: 650%
5 | CCN(CC)CCCC(C)Nc1ccnc2cc(Cl)ccc12 (stereo not drawn) [Chloroquine] | – | >20 | – | – | – | –
6 | C[C@H]1[C@@H](O)O[C@@H]2O[C@@]3(C)CC[C@H]4[C@H](C)CC[C@@H]1[C@@]24OO3 [Dihydroartemisinin] | 100 | 0.00116 (≈ 0.00408 µM) | – | – | – | working range (IC20 – IC80) ([1]; DHA concentration causing 20–80% inhibition of the signal): 0.00026 to 0.00487 µg/mL; indicator range (lowest concentration at which the test line was not visible) ([3]; dipstick, serially diluted standard DHA): 50 to 100 ng/mL; half-life [6]: 5.5 h; half-life at 200 nM ([7]; Plasmodium falciparum): 3.64 ± 0.48 h; half-life at 200 nM ([7]; culture medium only (no cells)): 5.56 ± 0.87 h; DHA concentration after 12 h of incubation ([7]; parasite culture at 5% parasitemia, starting concentration 200 nM): < 4 nM; half-life at 200 nM ([7]; red blood cells in culture medium at 5% hematocrit): 4.55 ± 0.69 h
7 | CCCCN(CCCC)CC(O)c1cc(Cl)cc2c1-c1ccc(Cl)cc1/C2=C/c1ccc(Cl)cc1 (stereo not drawn) [Lumefantrine] | <0.02 | >20 | – | – | – | –
8 | Clc1ccc2c(N3CCN(CCCN4CCN(c5ccnc6cc(Cl)ccc56)CC4)CC3)ccnc2c1 [Piperaquine] | <0.02 | >20 | – | – | – | –
